The source made the active and inactive calls. The calls are words filed in the database; no cut-off is given here.
What was measured:
Nucleic Acid = experiment: Inhibitory concentration against ethidium bromide binding to [poly(dA-dT)] [poly(dA-dT)]; format: nucleic-acid assay
Method in brief: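 Fluorometric ethidium displacement using poly[d(A-T)]. C50 is the micromolar ligand concentration that displaces 50% of previously bound ethidium. For intercalators it is inversely proportional to the ligand–DNA association constant.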

P388 = experiment: Inhibition of P388 leukemia cells growth in culture; format: functional, cell-based; conditions: Mus musculus
Method in brief: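 P388 leukemia cells in exponential growth were exposed to drug for 70 h. IC50 is the micromolar concentration that reduces cell growth to 50% of control values.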

Mus musculus [1] = experiment: Percentage increase in lifespan of P388 tumor-bearing mice compared with tumor-bearing controls at optimal dose of 150 mg/kg/day; NA = Not active; format: functional, organism-based
Method in brief: (§1)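 Mice were inoculated ip with 10^6 P388 leukemia cells. Drug was given ip on days 1, 5 and 9 in 0.1 mL of 30% v/v EtOH-water, with dose in mg/kg/day. Optimal dose was determined, and ILS is the % lifespan increase over tumor-bearing controls at that dose.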

Mus musculus [2] = experiment: Percentage increase in lifespan of P388 tumor-bearing mice compared with tumor-bearing controls at optimal dose of 65 mg/kg/day; NA=Not active; format: functional, organism-based; method in brief: as §1
Mus musculus [3] = experiment: Percentage increase in lifespan of P388 tumor-bearing mice compared with tumor-bearing controls at optimal dose of 65 mg/kg/day; NA= Not active; format: functional, organism-based; method in brief: as §1
Mus musculus [4] = experiment: Optimal dose required to inhibit P388 leukemia cells when administered intraperitoneally in mice; format: functional; method in brief: as §1
Mus musculus [5] = experiment: Percentage increase in lifespan of P388 tumor-bearing mice compared with tumor-bearing controls at optimal dose of 65 mg/kg/day; format: functional

| Compound | C50 (Nucleic Acid) | IC50 (P388) | ILS (Mus musculus [1]) | ILS (Mus musculus [2]) | ILS (Mus musculus [3]) | OD (Mus musculus [4]) | ILS at 65 mg/kg/day (Mus musculus [5]) |
| --- | --- | --- | --- | --- | --- | --- | --- |
| CN(C)CCn1c(=O)c2cccc3c(=O)c4ccncc4n(c1=O)c32 | 10.7 µM | > 40000 nM |  |  |  |  |  |
| CN(C)CCNC(=O)c1cccc2c(O)c3cccnc3nc12 | 27.7 µM | 5500 nM | inactive |  |  |  |  |
| CN(C)CCNC(=O)c1cc([N+](=O)[O-])cc2c(O)c3cccnc3nc12 | 11 µM | 1300 nM |  |  |  |  |  |
| CN(C)CCNC(=O)c1cccc2cc3cccnc3nc12 | 7.6 µM | 490 nM |  | inactive |  |  |  |
| C(=N/NC1=NCCN1)/c1cccc2cc3ncccc3nc12 | 5.4 µM | 3300 nM |  |  | inactive | 45 mg/kg/day |  |
| CN(C)CCNC(=O)c1cccc2c(O)c3ccncc3nc12 | 18.5 µM | > 40000 nM |  |  |  |  |  |
| CN(C)CCNC(=O)c1ccc([N+](=O)[O-])c2c(O)c3cccnc3nc12 | 10.4 µM | 18 nM |  |  |  | 65 mg/kg/day | 31% |
| C(=N/NC1=NCCN1)/c1cccc2cc3ccncc3nc12 | 5.9 µM | 25000 nM |  |  |  |  |  |
| CN(C)CCNC(=O)c1cccc2c(=O)c3ccccc3[nH]c12 | 15 µM | 1700 nM | inactive |  |  |  |  |
| Oc1c2cccc(/C=N\NC3=NCCN3)c2nc2cccnc12 | 9.6 µM | > 40000 nM |  |  |  |  |  |
| CN(C)CCNC(=O)c1cccc2c(O)c3ccc([N+](=O)[O-])cc3nc12 | 4.1 µM | 1200 nM |  |  | inactive | 65 mg/kg/day |  |
| CN(C)CCNC(=O)c1cccc2cc3ccncc3nc12 | 4.6 µM | 8300 nM |  |  |  |  |  |
| CN(C)CCNC(=O)c1ccc([N+](=O)[O-])c2cc3cccnc3nc12 | 2.1 µM | 150 nM |  |  | inactive | 20 mg/kg/day |  |
| C(=N/NC1=NCCN1)/c1cccc2cc3cnccc3nc12 | 6.6 µM | 12300 nM |  |  |  |  |  |
| C(=N/NC1=NCCN1)/c1cccc2cc3cccnc3nc12 | 5 µM | 12000 nM |  |  |  |  |  |
| CN(C)CCNC(=O)c1ccc([N+](=O)[O-])c2c(O)c3cnccc3nc12 | 6.2 µM | 1000 nM |  |  |  |  |  |
| CN(C)CCNC(=O)c1cccc2c(O)c3cc([N+](=O)[O-])ccc3nc12 | 5.9 µM | 3500 nM |  |  |  |  |  |
| CN(C)CCNC(=O)c1cc([N+](=O)[O-])cc2c(O)c3ccccc3nc12 | 4.5 µM | 910 nM |  |  | inactive | 45 mg/kg/day |  |
| CN(C)CCNC(=O)c1cccc2cc3ncccc3nc12 | 11.1 µM | 4400 nM |  |  |  |  | 48% |
| CN(C)CCNC(=O)c1cccc2c(O)c3cnccc3nc12 |  | > 40000 nM |  |  |  |  |  |
| CN(C)CCNC(=O)c1ccc([N+](=O)[O-])c2cc3ncccc3nc12 | 3.1 µM | 85 nM |  |  | inactive | 45 mg/kg/day |  |
| C[N+](C)(C)CC(=O)N/N=C\c1cccc2cc3cccnc3nc12 | 11.1 µM | 1650 nM |  |  | inactive | 65 mg/kg/day |  |
| Oc1c2cccnc2nc2c(/C=N\NC3=NCCN3)cccc12 | 4 µM | 22000 nM |  |  |  |  |  |
| CN(C)CCNC(=O)C1=CC=C([N+](=O)[O-])C2C(=O)c3ccccc3N=C12 (stereo unspecified) | 23 µM | 550 nM |  |  |  |  |  |
| C[N+](C)(C)CC(=O)N/N=C\c1cccc2c(O)c3cccnc3nc12 | 7.3 µM | > 40000 nM |  |  |  |  |  |
| CN(C)CCNC(=O)c1cccc2cc3ccccc3nc12 | 5 µM | 110 nM |  |  |  |  | 91% |
| CN(C)CCNC(=O)c1ccc([N+](=O)[O-])c2cc3cnccc3nc12 | 4.4 µM | 5000 nM |  |  |  |  |  |
| CN(C)CCNC(=O)c1cccc2c(O)c3cccc([N+](=O)[O-])c3nc12 | 2.4 µM | 83 nM |  |  |  | 45 mg/kg/day | 65% |
